Experimental data: ChEMBL document CHEMBL1157010, “Synthesis and in vivo evaluation of 3,4-disubstituted gababutins” (Bioorg Med Chem Lett, 2010)
Active and inactive are the calls of the source. The rule behind the calls is not given here.

How the values were obtained:
[1] = Displacement of [3H]gabapentin from Voltage-dependent calcium channel subunit alpha-2/delta in pig cerebral cortex by scintillation counting; assay type: tissue-based, Sus scrofa
Rattus norvegicus [2] = assay: Antiinflammatory activity against carrageenan-induced thermal hyperalgesia in rat assessed as paw withdrawal from heat at 30 mg/kg, po after 2 hrs; assay type: functional, organism-based; design: dose 30 mg/kg
In short: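 Rats received intraplantar carrageenan in the paw, and inflammation and hyperalgesia developed within 2 h. At that point the compound was given orally. Reversal of thermal hyperalgesia was read as time to paw withdrawal. Significance was tested against vehicle (P <0.05, P <0.01).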

Rattus norvegicus [3] = assay: Sedative activity in rat at > 100 mg/kg, po; assay type: organism-based; design: dose 100 mg/kg, route oral; conditions: in vivo
[4] = Bioavailability in rat; assay type: ADME, organism-based; conditions: in vivo
[5] = Elimination half life in rat; assay type: ADME, organism-based; conditions: in vivo, read-out: beta t1/2 (converted)
Rattus norvegicus [6] = assay: Sedative activity in rat water lick conflict model of anxiety at 100 mg/kg, po; assay type: organism-based; design: dose 100 mg/kg, route oral; conditions: in vivo
[7] = Clearance in rat; assay type: ADME, organism-based; conditions: in vivo
Rattus norvegicus [8] = assay: Anxiolytic activity in po dosed rat water lick conflict model of anxiety assessed as increase in number of shocks received; assay type: functional
In short: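 Rat drinking-conflict model with oral dosing across a range of doses. The read-out was the mean number of shock episodes received per rat over 10 min, where a greater number of shocks indicates reduced anxiety. The minimum effective dose was determined, with significance tested against vehicle (P <0.05).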

[9] = Tmax in rat; assay type: ADME, organism-based; conditions: in vivo
[10] = Lipophilicity, log D at pH 7.4; assay type: physicochemical; conditions: buffer

Question: Which IC50 [1] does the source give for `CC[C@@H]1C[C@](CN)(CC(=O)O)C[C@@H]1CC` here?
Answer: Its IC50 is 4200 nM.

Question: For `C[C@@H]1CC(CN)(CC(=O)O)C[C@H]1C`, which IC50 [1] is on record?
Answer: Its IC50 is 882 nM.

Question: Which IC50 [1] does the source give for `C[C@@H]1C[C@](CN)(CC(=O)O)C[C@@H]1C` here?
Answer: Its IC50 is 153 nM.

Question: Which IC50 [1] does the source give for `C[C@@H]1C[C@@](CN)(CC(=O)O)C[C@@H]1C` here?
Answer: The IC50 was 107 nM.

Question: Which IC50 [1] does the source give for `C[C@@H]1CC[C@@](CN)(CC(=O)O)C1` here?
Answer: The IC50 was 71 nM.

Question: Which IC50 [1] does the source give for `C[C@@H]1CC[C@](CN)(CC(=O)O)C1` here?
Answer: Its IC50 is 30 nM.

Question: With `CCC[C@H]1CC(CN)(CC(=O)O)C[C@@H]1C` (mixture of isomers) as the compound, how does the IC50 [1] read?
Answer: Its IC50 is 21 nM.

Question: With `CC[C@H]1CC(CN)(CC(=O)O)C[C@@H]1CC` (racemic) as the compound, how does the IC50 [1] read?
Answer: The IC50 was 1100 nM.

Question: Which Activity (Rattus norvegicus [2]) does the source give for `C[C@H]1CC(CN)(CC(=O)O)C[C@@H]1C` (relative stereo) [ATAGABALIN] here?
Answer: Its Activity is “Active”.

Question: What about the Activity (Rattus norvegicus [3]) of the same compound?
Answer: The Activity was “Toxic”.

Question: And the bioavailability [4]?
Answer: The bioavailability was 87%.

Question: What about the IC50 [1] of the same compound?
Answer: The IC50 was 22 nM.

Question: And the half-life [5]?
Answer: The half-life was 2.4 h.

Question: What about the Activity (Rattus norvegicus [6]) of the same compound?
Answer: The Activity was “Toxic”.

Question: What about the clearance [7] of the same compound?
Answer: The clearance was 4 mL/min/kg.

Question: What about the Activity (Rattus norvegicus [8]) of the same compound?
Answer: Its Activity is “Dose-dependent effect”.

Question: And the minimal effective dose (Rattus norvegicus [8]; read-out: MED)?
Answer: Its minimal effective dose is 10 mg/kg.

Question: What about the Tmax [9] of the same compound?
Answer: Its Tmax is 1.2 h.

Question: What about the logD [10] of the same compound?
Answer: The logD was -1.
